{"source": "ChEMBL document CHEMBL5678802", "about": "“Small-molecule p21-activated kinase inhibitor PF-3758309 is a potent inhibitor of oncogenic signaling and tumor growth” (Proc Natl Acad Sci U S A, 2010)", "key": {"HCT-116 [1]": {"test_system": "HCT-116", "assay": "Antitumor activity against human HCT-116 cells xenografted in nude mouse assessed as inhibition of [3H]FLT uptake at 25 mg/kg, po administered once a day for 6 day and measured after 2 hrs post [3H]FLT administration by scintillation counter analysis relative to control", "format": "functional", "settings": "HCT-116, 144 h", "how_it_was_run": "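HCT116 xenograft mice (tumors 300–350 mm3, n = 5 per group) received oral vehicle or compound, with harvests on days 2, 3 and 6. Isoflurane-anesthetized mice were given [3H]FLT (15 nCi/g, i.p.) 2 h before killing. Tumor and liver were weighed, solubilized and scintillation-counted. SUV = C/(ID/W), and uptake is reported as the tumor-to-liver SUV ratio.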"}, "NCI-H647": {"test_system": "NCI-H647", "assay": "Antiproliferative activity against human NCI-H647 cells assessed as inhibition of cell proliferation incubated for 3 days by CellTiter-Glo Luminescent Cell Viability Assay", "format": "functional, cell-based", "settings": "NCI-H647, 72 h", "how_it_was_run": "(§1)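 Cells of each line were plated in 384-well plates on day 1 and exposed to compound from day 2 for 3 days. On day 5 all medium was aspirated. Viable cell number was read by CellTiter-Glo luminescence, which quantifies cellular ATP.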"}, "[2]": {"assay": "Antiproliferative activity against human Hs 700T cells assessed as inhibition of cell proliferation incubated for 3 days by CellTiter-Glo Luminescent Cell Viability Assay", "format": "functional, cell-based", "settings": "72 h", "how_it_was_run": "(§2)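 Cancer cell lines seeded in 384-well plates on day 1; compound added on day 2 and left for 3 days. On day 5 all medium was aspirated, and viable cells were quantified by CellTiter-Glo luminescence, which measures cellular ATP. Dose-dependent effects on proliferation were determined.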"}, "MIA PaCa-2": {"test_system": "MIA PaCa-2", "assay": "Antiproliferative activity against human MIA PaCa-2 cells assessed as inhibition of cell proliferation incubated for 3 days by CellTiter-Glo Luminescent Cell Viability Assay", "format": "functional, cell-based", "settings": "MIA PaCa-2, 72 h", "how_it_was_run": "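Cancer cell lines seeded in 384-well plates on day 1; compound added on day 2 and incubated 3 days. On day 5 media aspirated and viable cells quantified by ATP content using CellTiter-Glo luminescence; dose-dependent proliferation effects determined.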"}, "BT-20": {"test_system": "BT-20", "assay": "Antiproliferative activity against human BT-20 cells assessed as inhibition of cell proliferation incubated for 3 days by CellTiter-Glo Luminescent Cell Viability Assay", "format": "functional, cell-based", "settings": "BT-20, 72 h", "how_it_was_run": "as §2"}, "[3]": {"assay": "Antiproliferative activity against human Panc 05.04 cells assessed as inhibition of cell proliferation incubated for 3 days by CellTiter-Glo Luminescent Cell Viability Assay", "format": "functional, cell-based", "settings": "Panc 05.04, 72 h", "how_it_was_run": "as §1"}, "HCT-15": {"test_system": "HCT-15", "assay": "Antiproliferative activity against human HCT-15 cells assessed as inhibition of cell proliferation incubated for 3 days by CellTiter-Glo Luminescent Cell Viability Assay", "format": "functional, cell-based", "settings": "HCT-15, 72 h", "how_it_was_run": "as §2"}, "NCI-H1770": {"test_system": "NCI-H1770", "assay": "Inhibition of anchorage independent cell growth in human NCI-H1770 cells incubated for 6 days by Alamar blue reagent based fluorescence plate reader analysis", "format": "functional", "settings": "NCI-H1770, 144 h"}, "[4]": {"target": "Ribosomal protein S6 kinase alpha-1 (Homo sapiens, UniProt Q15418)", "sequence (Q15418 whole entry)": "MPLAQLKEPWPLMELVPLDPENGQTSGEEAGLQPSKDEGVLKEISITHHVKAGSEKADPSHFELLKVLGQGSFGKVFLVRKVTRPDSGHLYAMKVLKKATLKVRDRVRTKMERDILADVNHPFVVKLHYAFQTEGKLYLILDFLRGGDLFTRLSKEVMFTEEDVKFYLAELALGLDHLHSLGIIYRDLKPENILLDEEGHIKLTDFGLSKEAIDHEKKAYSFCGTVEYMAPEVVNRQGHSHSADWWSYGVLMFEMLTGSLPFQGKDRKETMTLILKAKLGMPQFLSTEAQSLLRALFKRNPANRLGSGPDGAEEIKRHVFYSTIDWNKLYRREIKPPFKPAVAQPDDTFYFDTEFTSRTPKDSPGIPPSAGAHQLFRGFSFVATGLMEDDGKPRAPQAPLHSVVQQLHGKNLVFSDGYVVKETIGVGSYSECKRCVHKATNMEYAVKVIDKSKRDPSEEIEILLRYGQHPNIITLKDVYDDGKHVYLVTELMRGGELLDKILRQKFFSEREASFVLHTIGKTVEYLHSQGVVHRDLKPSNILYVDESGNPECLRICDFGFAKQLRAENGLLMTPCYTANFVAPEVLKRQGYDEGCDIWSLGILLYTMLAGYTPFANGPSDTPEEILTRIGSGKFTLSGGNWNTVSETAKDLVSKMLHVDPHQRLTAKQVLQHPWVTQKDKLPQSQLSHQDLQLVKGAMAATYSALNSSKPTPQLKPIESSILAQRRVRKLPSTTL", "assay": "Inhibition of human RSK1 in presence of ATP"}, "[5]": {"target": "Tyrosine-protein kinase Yes (Homo sapiens, UniProt P07947)", "sequence (P07947 whole entry)": "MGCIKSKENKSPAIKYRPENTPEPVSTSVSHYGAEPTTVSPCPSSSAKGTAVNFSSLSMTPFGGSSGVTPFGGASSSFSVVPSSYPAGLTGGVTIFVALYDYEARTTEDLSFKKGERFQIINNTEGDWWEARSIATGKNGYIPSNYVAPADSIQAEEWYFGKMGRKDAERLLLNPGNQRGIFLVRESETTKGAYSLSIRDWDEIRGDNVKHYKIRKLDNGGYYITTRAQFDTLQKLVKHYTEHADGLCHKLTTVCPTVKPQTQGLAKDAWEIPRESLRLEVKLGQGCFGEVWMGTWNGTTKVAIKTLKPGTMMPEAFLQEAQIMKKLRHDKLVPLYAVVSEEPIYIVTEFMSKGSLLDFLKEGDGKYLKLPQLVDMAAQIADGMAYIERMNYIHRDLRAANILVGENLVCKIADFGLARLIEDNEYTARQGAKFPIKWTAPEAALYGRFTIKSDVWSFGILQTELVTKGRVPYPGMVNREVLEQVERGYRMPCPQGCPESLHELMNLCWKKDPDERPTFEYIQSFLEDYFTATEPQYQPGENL", "assay": "Inhibition of human YES1 in presence of ATP by cellular assay"}, "COLO 205": {"test_system": "COLO 205", "assay": "Antiproliferative activity against human COLO 205 cells assessed as inhibition of cell proliferation incubated for 3 days by CellTiter-Glo Luminescent Cell Viability Assay", "format": "functional, cell-based", "settings": "COLO 205, 72 h", "how_it_was_run": "as §2"}, "PANC-1": {"test_system": "PANC-1", "assay": "Antiproliferative activity against human PANC-1 cells assessed as inhibition of cell proliferation incubated for 3 days by CellTiter-Glo Luminescent Cell Viability Assay", "format": "functional, cell-based", "settings": "PANC-1, 72 h", "how_it_was_run": "as §1"}, "NCI-H1703": {"test_system": "NCI-H1703", "assay": "Antiproliferative activity against human NCI-H1703 cells assessed as inhibition of cell proliferation incubated for 3 days by CellTiter-Glo Luminescent Cell Viability Assay", "format": "functional, cell-based", "settings": "NCI-H1703, 72 h", "how_it_was_run": "as §1"}, "[6]": {"target": "Serine/threonine-protein kinase PAK 6 (Homo sapiens, UniProt Q9NQU5)", "sequence (Q9NQU5 whole entry, the tested form may be a part)": "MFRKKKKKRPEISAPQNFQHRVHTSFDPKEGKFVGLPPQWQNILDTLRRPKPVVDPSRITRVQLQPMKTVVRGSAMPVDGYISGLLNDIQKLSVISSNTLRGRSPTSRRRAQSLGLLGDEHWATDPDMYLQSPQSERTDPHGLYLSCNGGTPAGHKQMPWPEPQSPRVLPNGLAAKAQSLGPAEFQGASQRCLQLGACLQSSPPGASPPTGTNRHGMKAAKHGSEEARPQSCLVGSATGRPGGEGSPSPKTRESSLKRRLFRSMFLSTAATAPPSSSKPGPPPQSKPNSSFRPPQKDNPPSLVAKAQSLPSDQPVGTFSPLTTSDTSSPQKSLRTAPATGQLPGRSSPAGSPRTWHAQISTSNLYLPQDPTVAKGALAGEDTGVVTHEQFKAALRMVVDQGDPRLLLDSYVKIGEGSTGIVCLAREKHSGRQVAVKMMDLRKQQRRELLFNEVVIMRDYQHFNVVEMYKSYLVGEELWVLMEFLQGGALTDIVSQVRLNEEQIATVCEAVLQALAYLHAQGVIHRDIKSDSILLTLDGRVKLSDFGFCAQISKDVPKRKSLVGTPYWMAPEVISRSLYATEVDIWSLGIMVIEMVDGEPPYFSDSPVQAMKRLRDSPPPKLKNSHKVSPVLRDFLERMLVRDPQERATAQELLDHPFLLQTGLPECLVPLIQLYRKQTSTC", "assay": "Inhibition of PAK6 (unknown origin) using EVPRRKSLVGTPYWM peptide as substrate assessed as inhibition constant in presence of ATP by biochemical assay", "how_it_was_run": "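PAK6 kinase domain activity coupled to NADH oxidation via pyruvate kinase/lactate dehydrogenase (2 mM phosphoenolpyruvate, 0.33 mM NADH, 15 units/mL each PK and LDH) in 50 mM Hepes pH 7.5, 1 mM DTT, 5 mM MgCl2, 0.5 mM peptide 7, 0.072 mM ATP. Initial rates by linear least-squares regression; Ki from competitive or tight-binding inhibition fits.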"}, "[7]": {"target": "Protein kinase C theta type (Homo sapiens, UniProt Q04759)", "sequence (Q04759 whole entry)": "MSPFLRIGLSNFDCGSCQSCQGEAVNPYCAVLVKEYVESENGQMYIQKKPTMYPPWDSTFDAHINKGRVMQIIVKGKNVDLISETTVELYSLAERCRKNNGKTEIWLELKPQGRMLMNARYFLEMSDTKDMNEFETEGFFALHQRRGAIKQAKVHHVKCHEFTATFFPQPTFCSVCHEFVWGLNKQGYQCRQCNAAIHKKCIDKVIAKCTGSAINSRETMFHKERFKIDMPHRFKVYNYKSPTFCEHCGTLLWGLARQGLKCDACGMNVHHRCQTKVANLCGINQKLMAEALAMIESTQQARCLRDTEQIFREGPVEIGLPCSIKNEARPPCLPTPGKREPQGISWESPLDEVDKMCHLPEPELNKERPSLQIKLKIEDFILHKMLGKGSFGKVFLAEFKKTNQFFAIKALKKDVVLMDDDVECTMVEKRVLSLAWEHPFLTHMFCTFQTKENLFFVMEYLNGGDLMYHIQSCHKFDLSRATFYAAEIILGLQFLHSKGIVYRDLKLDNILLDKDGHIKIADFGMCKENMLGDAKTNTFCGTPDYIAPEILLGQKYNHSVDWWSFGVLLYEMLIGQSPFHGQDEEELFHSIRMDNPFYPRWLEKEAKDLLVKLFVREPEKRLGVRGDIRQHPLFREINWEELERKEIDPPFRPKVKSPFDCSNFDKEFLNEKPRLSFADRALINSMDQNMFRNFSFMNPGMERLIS", "assay": "Inhibition of human PKCtheta in presence of ATP by cellular assay"}, "HCT-116 [8]": {"test_system": "HCT-116", "assay": "Antitumor activity against human HCT-116 cells xenografted in nude mouse assessed as reduction in PKCalpha phosphorylation at S569 residue at 15 to 150 mg/kg/day administered via pump for 18 hrs by Reverse-Phase protein array analysis", "format": "functional, organism-based", "settings": "dose 15-150 mg/kg/day"}, "Panc1005": {"test_system": "Panc1005", "assay": "Antiproliferative activity against human Panc1005 cells assessed as inhibition of cell proliferation incubated for 3 days by CellTiter-Glo Luminescent Cell Viability Assay", "format": "functional, cell-based", "settings": "Panc1005, 72 h", "how_it_was_run": "as §1"}, "HCT-116 [9]": {"test_system": "HCT-116", "assay": "Antitumor activity against human HCT-116 cells xenografted in nude mouse assessed as tumor growth inhibition at 1.1 mg/kg administered via pump for 9 days relative to control", "format": "functional", "settings": "HCT-116, 216 h, time 9 day, read-out: TGI"}, "[10]": {"target": "Protein kinase C gamma type (Homo sapiens, UniProt P05129)", "assay": "Inhibition of human PKCgamma in presence of ATP by cellular assay"}, "[11]": {"target": "Protein kinase C beta type (Homo sapiens, UniProt P05771)", "sequence (P05771 2-671 limits assumed)": "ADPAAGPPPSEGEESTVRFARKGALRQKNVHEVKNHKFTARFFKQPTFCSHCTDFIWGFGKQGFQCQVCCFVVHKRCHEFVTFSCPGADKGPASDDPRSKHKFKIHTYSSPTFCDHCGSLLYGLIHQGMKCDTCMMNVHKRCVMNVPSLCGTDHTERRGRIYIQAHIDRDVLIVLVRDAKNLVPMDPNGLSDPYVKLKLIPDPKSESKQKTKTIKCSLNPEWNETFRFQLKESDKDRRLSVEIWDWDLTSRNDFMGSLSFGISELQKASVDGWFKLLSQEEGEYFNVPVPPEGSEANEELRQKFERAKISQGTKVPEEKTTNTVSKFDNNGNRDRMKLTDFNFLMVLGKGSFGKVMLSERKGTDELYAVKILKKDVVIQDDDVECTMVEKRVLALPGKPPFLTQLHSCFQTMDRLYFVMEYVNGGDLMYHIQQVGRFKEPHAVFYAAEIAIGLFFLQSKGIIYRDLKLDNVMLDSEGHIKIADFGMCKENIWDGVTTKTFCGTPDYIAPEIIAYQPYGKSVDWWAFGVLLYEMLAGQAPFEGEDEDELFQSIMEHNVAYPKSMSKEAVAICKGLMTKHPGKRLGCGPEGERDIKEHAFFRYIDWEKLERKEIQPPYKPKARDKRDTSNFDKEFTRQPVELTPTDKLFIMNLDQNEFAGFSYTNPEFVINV", "assay": "Inhibition of human PKCbeta1 in presence of ATP relative to control", "settings": "concentration not given here"}, "NCI-H2087": {"test_system": "NCI-H2087", "assay": "Antiproliferative activity against human NCI-H2087 cells assessed as inhibition of cell proliferation incubated for 3 days by CellTiter-Glo Luminescent Cell Viability Assay", "format": "functional, cell-based", "settings": "NCI-H2087, 72 h", "how_it_was_run": "as §1"}, "HCC827": {"test_system": "HCC827", "assay": "Inhibition of anchorage independent cell growth in human HCC827 cells incubated for 6 days by Alamar blue reagent based fluorescence plate reader analysis", "format": "functional", "settings": "HCC827, 144 h"}, "HCT-116 [12]": {"test_system": "HCT-116", "assay": "Antitumor activity against human HCT-116 cells xenografted in nude mouse assessed as reduction in MEK1 phosphorylation at S221 residue at 15 to 150 mg/kg/day administered via pump for 18 hrs by Reverse-Phase protein array analysis", "format": "functional, organism-based", "settings": "dose 15-150 mg/kg/day"}, "HCT-116 [13]": {"test_system": "HCT-116", "assay": "Antitumor activity against human HCT-116 cells xenografted in nude mouse assessed as tumor growth inhibition at 7.5 mg/kg, po administered twice daily for 9 to 18 days relative to control", "format": "functional", "settings": "time 9-18 day, read-out: TGI"}, "A549": {"test_system": "A549", "assay": "Antitumor activity against human A549 cells xenografted in nude mouse assessed as tumor growth inhibition at 10 mg/kg, po administered once daily for 9 to 18 days relative to control", "format": "functional", "settings": "time 9-18 day, read-out: TGI", "how_it_was_run": "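Tumor cells were implanted s.c. into the right flank of female nu/nu nude mice aged 6–8 weeks. Animals were randomized into treatment groups once tumors were established (example: day 8 postimplant, about 170 mm3, animals >22 g). Compound in 0.5% methylcellulose was given by oral gavage. Tumors were measured with calipers two to three times per week.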"}}, "note": "pIC50, pKi: −log10 of the molar value. The source made the active and inactive calls. The rule behind the calls is not given here.", "data": [{"smiles": "Cc1nc(Nc2n[nH]c3c2CN(C(=O)N[C@H](CN(C)C)c2ccccc2)C3(C)C)c2sccc2n1", "note": "[PF-03758309]", "values": [{"measurement": "inhibition in vivo at 25 mg/kg", "setting": "HCT-116 [1]", "result": 43.1, "unit": "%"}, {"measurement": "pIC50", "setting": "NCI-H647", "result": 7.44}, {"measurement": "pIC50", "setting": "[2]", "result": 5.62}, {"measurement": "pIC50", "setting": "MIA PaCa-2", "result": 7.77}, {"measurement": "pIC50", "setting": "BT-20", "result": 7.09}, {"measurement": "pIC50", "setting": "[3]", "result": 7.29}, {"measurement": "pIC50", "setting": "HCT-15", "result": 5.00}, {"measurement": "pIC50", "setting": "NCI-H1770", "result": 8.74}, {"measurement": "pIC50", "setting": "[4]", "result": 8.70}, {"measurement": "pIC50", "setting": "[5]", "result": 6.21}, {"measurement": "pIC50", "setting": "COLO 205", "result": 8.55}, {"measurement": "pIC50", "setting": "PANC-1", "result": 6.07}, {"measurement": "pIC50", "setting": "NCI-H1703", "result": 8.36}, {"measurement": "pKi", "setting": "[6]", "result": 7.77}, {"measurement": "pIC50", "setting": "[7]", "result": 6.25}, {"measurement": "Activity", "setting": "HCT-116 [8]", "result": "Active"}, {"measurement": "pIC50", "setting": "Panc1005", "result": 7.17}, {"measurement": "inhibition in vivo at 1.1 mg/kg", "setting": "HCT-116 [9]", "result": 104, "unit": "%"}, {"measurement": "pIC50", "setting": "[10]", "result": 5.32}, {"measurement": "inhibition", "setting": "[11]", "result": 71, "unit": "%"}, {"measurement": "pIC50", "setting": "NCI-H2087", "result": 8.37}, {"measurement": "pIC50", "setting": "HCC827", "result": 8.66}, {"measurement": "Activity", "setting": "HCT-116 [12]", "result": "Active"}, {"measurement": "inhibition in vivo at 7.5 mg/kg", "setting": "HCT-116 [13]", "result": 64, "unit": "%"}, {"measurement": "inhibition in vivo at 10 mg/kg", "setting": "A549", "result": 71, "unit": "%"}]}]}
